High-throughput results: PubChem, several laboratories
MC4R antag cAMP: MC4R antagonists of cAMP signaling, primary screen, cell-based, TR-FRET, antagonist arm of biased-ligand search. inhibition, % at 6.5 µM. Melanocortin receptor 4 (Homo sapiens), P32245. 360,000 compounds, 0.48% hits. MC4R-expressing cells, MTII-stimulated cAMP, LANCE TR-FRET;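 active = inhibition above its plate's cutoff, the mean of tested wells on that plate plus 3 SD, cut at about 29% in these data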;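 also: 0% = Melanotan II alone and 100% = Melanotan II plus saturating MCL0020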
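System: U2OS cells stably expressing human melanocortin 4 receptor (MC4R). Reagent: Melanotan II challenge after compound preincubation. Doses: 6.5 µM. Times: 30-min compound, 1-h challenge, 1-h detection, room temperature. Measured by: TR-FRET with Eu-cAMP and labeled anti-cAMP, 671 nm. Replicates: singlicate.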
Granule exo inh: LAMP-1 surface exposure blockers, TALL-104 cells – cell-based, flow cytometry, MLPCN library, primary screen. 360,000 compounds, 0.66% hits. AID 651702, 2012. TALL-104 LAMP-1 surface exposure; cells stimulated with thapsigargin and PMA. inhibition, % at 10 µM;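 active = inhibition above about 55%, limit read from the data; inconclusive = no clear call, values can overlap the other calls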
PGE2 EP2 inh: human EP2 receptor antagonists, primary screen, TR-FRET cAMP, C6 glioma cells. Prostaglandin E2 receptor EP2 subtype (Homo sapiens), P43116. C6 glioma cells expressing human EP2; cells stimulated with saturating PGE2. inhibition, % at 25 µM. 260,000 compounds, 0.52% hits;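 active = percent inhibition above 40 after rounding to a whole number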;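 also: rat C6 glioma host cells with rolipram phosphodiesterase inhibitor present; the protocol text gives 20 µM as final concentration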
MC4R barr agon: MC4R agonists recruiting beta-arrestin, primary screen, cell-based, luminescence, agonist arm of biased-ligand search; activation, % at 8.9 µM; AID 540308, 2011; Melanocortin receptor 4 (Homo sapiens), P32245; U2OS MC4R beta-arrestin complementation; percent of melanotan II response, DMSO zero; 360,000 compounds, 0.98% hits;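 active = activation above a per-plate cutoff, the mean activation of sample wells on that plate plus 3 SD, cut at about 8% in these data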
T cell HTS: modulators of CD8 T cell-vesicle binding, primary screen, mouse 2C CD8+ T cells, flow cytometry. 2C CD8+ T cell-vesicle binding; hits give low values. response (vesicle binding), % at 7 µM. 330,000 compounds, 0.068% hits. AID 2052, 2009;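 active = response, share of CD8 T cells binding vesicles, and their 90th percentile fluorescence all below set limits, cut at about 80% in these data, passing the limit was not always enough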;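 also: values below 100% mean blocked vesicle binding to the CD8+ T cells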
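Incubation: binding step 1.5 h, 37 °C, antibody labelling 20 min, ice; system: murine 2C transgenic CD8+ T lymphocytes; technique: cytometric PE anti-B7-1 and Alexa647 anti-CD8 signals after 1% paraformaldehyde fixation; also added: QL9-charged Drosophila Ld/ICAM-1/B7-1 vesicles; control set: naked versus QL9-loaded vesicles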
EP2 mod: EP2 receptor modulators, cAMP readout, primary screen, cell-based, HTRF cAMP, PGE2 stimulation | Prostaglandin E2 receptor EP2 subtype (Homo sapiens), P43116 | EP2-expressing cells, cAMP HTRF FRET, PGE2 co-stimulation | induction, % at 25 µM | 260,000 compounds, 0.83% hits | AID 940, 2007;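 active = compounds whose cAMP rise, as percent of the full-agonist control response, exceeds 60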;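 also: rat C6 glioma line stably carrying human EP2 under a CMV promoter; the protocol text gives 20 µM as final concentration; 100% = response of wells given 1 µM PGE2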
MC4R barr conf: MC4R beta-arrestin agonists, retest, confirmation, cell-based, luminescence, U2OS | 2,400 compounds, 31% hits | activation, % at 8.9 µM | shares compounds with MC4R barr agon | U2OS MC4R beta-arrestin recruitment; scaled DMSO 0%, Melanotan II 100% | AID 602192, 2012;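 active = mean activation across replicates above the hit cutoff set in the earlier primary screen, cut at about 8% in these data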
MOR-DOR barr ag: agonists of MOR-DOR heterodimerization, counter-screen for MC4R biased agonist project, cell-based, luminescence. shares compounds with MC4R barr agon. U2OS PathHunter beta-arrestin, beta-gal luminescence; percent of deltorphin B response, DMSO zero. activation, % at 9.2 µM. 2,400 compounds, 5.8% hits. AID 602194, 2012;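 active = mean activation across replicates exceeds the hit threshold derived in the earlier primary screen, cut at about 18% in these data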;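 also: 100% = deltorphin B at 0.9 µM final and 0% = DMSO alone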
Target sequence (P35372 whole entry, looked up): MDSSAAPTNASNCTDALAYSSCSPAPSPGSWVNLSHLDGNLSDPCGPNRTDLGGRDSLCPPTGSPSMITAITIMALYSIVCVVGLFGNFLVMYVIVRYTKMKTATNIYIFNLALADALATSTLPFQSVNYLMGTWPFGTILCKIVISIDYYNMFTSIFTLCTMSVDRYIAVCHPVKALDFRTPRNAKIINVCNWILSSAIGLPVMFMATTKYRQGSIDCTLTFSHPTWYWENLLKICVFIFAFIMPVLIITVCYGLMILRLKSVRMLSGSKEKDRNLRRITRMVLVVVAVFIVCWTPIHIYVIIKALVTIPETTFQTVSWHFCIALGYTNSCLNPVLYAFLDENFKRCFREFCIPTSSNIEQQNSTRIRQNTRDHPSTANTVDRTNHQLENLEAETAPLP
Target sequence (P41143 whole entry, looked up): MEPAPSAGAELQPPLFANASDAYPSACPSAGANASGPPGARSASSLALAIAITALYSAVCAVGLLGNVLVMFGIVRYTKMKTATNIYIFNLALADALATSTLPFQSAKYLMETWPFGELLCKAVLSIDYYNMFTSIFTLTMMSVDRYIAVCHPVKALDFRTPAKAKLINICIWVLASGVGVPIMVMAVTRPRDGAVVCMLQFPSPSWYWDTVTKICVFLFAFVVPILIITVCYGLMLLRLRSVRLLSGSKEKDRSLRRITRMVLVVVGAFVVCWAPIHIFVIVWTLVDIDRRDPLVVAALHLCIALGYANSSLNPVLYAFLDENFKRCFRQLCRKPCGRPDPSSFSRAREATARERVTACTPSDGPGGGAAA
Starred values were filed as active, the others as inactive; i = inactive; u = inconclusive; x = not tested or not shown; ! = repeats disagree. Only some compounds are listed: those with a hit (about 2.6% of all), similar ones and a draw of the others.

SMILES	MC4R antag cAMP	Granule exo inh	PGE2 EP2 inh	MC4R barr agon	T cell HTS	EP2 mod	MC4R barr conf	MOR-DOR barr ag
CCC1(C)Cc2ccccc2-c2nc(SC)[nH]c(=O)c21 (stereo not drawn)	3	-22	x	4	205	x	x	x
COc1cc(NC(=O)Nc2nc(C(N)Cc3ccc(C(F)(F)F)cc3)cs2)cc(OC)c1OC (stereo not drawn)	10	0	x	20*	x	x	21*	11
COCCCn1ccc(O)c(Cc2ccc(F)cc2)c1=O	2	3	12	0	473	17	x	x
CCCCCCCCCCOC(=O)Cn1c(COc2ccc(OC)cc2)[n+](C)c2ccccc21	8	65*	x	35*	121	x	19*	24*!
Cn1c2ccccc2c2cc(/C=N/NC(=O)c3ccc(O)cc3O)ccc21	10	15	x	-2	268	x	x	x
CCN(CCNCC(O)COc1ccccc1C(C)C)c1cccc(C)c1 (stereo not drawn)	8	42	x	16*	184	x	12*	12
Cc1ccc(C)c(Cn2cnc3c(nnn3-c3ccc(F)cc3)c2=O)c1	1	-4	7	13*	526	-3	0	2
CC#CCN(Cc1ccco1)C(=O)c1ccc(OC2CCN(Cc3ccccn3)CC2)cc1	9	26	x	-3	320	x	x	x
COc1ccc(NC(=O)c2cc(-c3ccc(C)cc3O)n[nH]2)c(OC)c1	15	2	x	10*	229	x	-2	4
O=[N+]([O-])c1ccc(N2CCOCC2)cc1O	12	0	9	0	642	-14	x	x
COc1ccccc1Cn1nnc2c(=O)[nH]c(C3CCN(C(=O)c4ccccc4Cl)CC3)nc21	4	2	-2	-2	198	3	x	x
Cc1ccc(OCc2ccc(C(=O)Nc3nccs3)o2)cc1	-5	-2	8	15*	248	12	2	3
COCC(C)n1c(SCC(=O)c2cc(C)n(C)c2C)nc2ccccc2c1=O (stereo not drawn)	4	2	8	-2	416	-35	x	x
O=C(O)C1CCCCN1S(=O)(=O)c1ccc2ccccc2c1 (stereo not drawn)	6	0	11	-1	389	21	x	x
O=C(CSc1nc2ccc(NC(=O)CSc3nnnn3Cc3ccccc3)cc2s1)Nc1ccccc1	4	3	13	12*	742	4	6	5
O=C1CC(c2cc(Br)ccc2F)c2cc3c(cc2N1)CCC3 (stereo not drawn)	-22	4	11	16*	474	22	3	4
O=C(COC(=O)c1nn(-c2ccccc2C(F)(F)F)cc1O)c1ccc(OC(F)F)cc1	0	2	x	11*	i	x	2	2
CCOC(=O)c1ccccc1NC(=O)CN(c1ccccc1C)S(C)(=O)=O	5	20	4	1	519	23	x	x
Cn1cnnc1SCC(=O)Nc1ccc2nc(SCc3cccc4ccccc34)sc2c1	10	-3	27	9.6*	331	-34	3	3
O=C(Cc1coc2ccc3ccccc3c12)Nc1nnc(C2CC2)s1	-5	1	x	27*	170	1	9.5*	4
COc1cc(SC#N)ccc1N=Cc1c(C)[nH]n(-c2ccc(C)c(C)c2)c1=O	4	10	10	12*	877	-4	9.3*	15
CSc1ccc(OC2CCCCC2NS(=O)(=O)c2ccccc2)cc1 (stereo not drawn)	4	4	6	0	339	21	x	x
COc1ccc2c(c1O)-c1ccccc1CCN(C)C2	2	-2	15	-1	209	-1	x	x
COc1cc(C(=O)Nc2sc3c(c2C(=O)O)CCC(C)C3)cc(OC)c1OC (stereo not drawn)	-1	17	x	0	0	x	x	x
Cc1cc(OCC(=O)Nc2sc3c(c2C#N)CC(C)(C)NC3(C)C)c(C(C)C)cc1Cl	4	-11	x	14*	260	x	8.5*	8
SMILES	MC4R antag cAMP	Granule exo inh	PGE2 EP2 inh	MC4R barr agon	T cell HTS	EP2 mod	MC4R barr conf	MOR-DOR barr ag
Cc1nn(-c2cccc(Cl)c2)c(Cl)c1/C=N/NC(=O)c1cccs1	0	4	4	25*	144	3	3	9
COCCNC(=O)C1Nc2ccc(C(F)(F)F)cc2C2C=CCC12 (stereo not drawn)	12	-2	10	-1	308	x	x	x
CCN(Cc1ccccc1)Cc1cccc([N+](=O)[O-])c1	7	-1	1	2	524	21	x	x
O=C(Cn1nc(-c2ccccc2)ccc1=O)NCCN1CCN(Cc2ccccc2)CC1	-2	-2	14	0	463	5	x	x
COc1ccc(NC(=O)COC(=O)c2cc(C)oc2C)c([N+](=O)[O-])c1	8	0	x	23*	231	x	3	11
O=C(CN1CCC(O)(c2ccc3c(c2)OCO3)CC1)N1CCOCC1	3	-2	8	1	208	6	x	x
Cc1ccc(C(=O)N2CC(C)CC(C)C2)cc1S(=O)(=O)N1CCCCC1 (stereo not drawn)	-4	2	x	-1	694	x	x	x
CC1CCN(Cc2ccc(-c3nn[nH]n3)cc2)CC1	12	-1	-5	2	208	14	x	x
CSc1ccc(OC2(C)CCN(Cc3ccc(C(C)C)cc3)C2)cc1 (stereo not drawn)	5	-8	x	12*	x	x	2	6
CCCc1c(C(=O)N/N=C/c2c(OC)ccc3ccccc23)nnn1-c1nonc1N	-1	-3	x	25*	431	x	11*	5
COc1cccc(NCc2cc3c(C(C)(C)C)nn(-c4ccccc4)c3[nH]c2=O)c1	4	42	13	13*	248	47	0	7
CN(C)CC(O)c1ccc(C=Cc2ccc(Cl)cc2)cc1 (stereo not drawn)	19	13	x	3	x	x	x	x
CCOc1cccc(/C(O)=C2/C(=O)C(=O)N(Cc3cccnc3)C2c2ccco2)c1 (stereo not drawn)	1	0	10	0	328	11	x	x
